Calls of active or inactive are those of the source. No cut-off for these calls is given here.
What was measured:
[1] = target: T1, Glutamate NMDA receptor; Grin1/Grin2b (Rattus norvegicus) (UniProt P35439+Q00960); experiment: Agonist activity at rat GluN1/GluN2B NMDA receptor expressed in Xenopus oocytes assessed as maximal relative efficacy measured at 100 uM after 4 days in presence of L-glutamte by two-electrode voltage-clamp recording assay relative to glycine; type: cell-based; settings: Oocyte, time 4.0 day
Summary of the method: (§1)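 Rat GluN1 plus GluN2A or GluN2B cRNA (1:2) in Xenopus oocytes. TEVC at −40 mV, room temperature, 2–4 days post-injection. Bath: 90 mM NaCl, 1 mM KCl, 10 mM HEPES, 0.5 mM BaCl2, 0.01 mM EDTA, pH 7.4. Oocytes were BAPTA-injected before recording. Agonist applied with 300 μM L-Glu throughout. […] NR means <5% response at the stated concentration. 3–14 oocytes.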

[2] = target: Glutamate NMDA receptor; Grin1/Grin2a (Rattus norvegicus, UniProt P35439+Q00959); experiment: Agonist activity at rat GluN1/GluN2A NMDA receptor expressed in Xenopus oocytes measured after 4 days in presence of L-glutamte by two-electrode voltage-clamp recording assay; type: cell-based, Oocyte
Summary of the method: (§2)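 Rat GluN1 plus GluN2A or GluN2B cRNA (1:2) in Xenopus oocytes. TEVC at −40 mV, room temperature, 2–4 days post-injection. Bath: 90 mM NaCl, 1 mM KCl, 10 mM HEPES, 0.5 mM BaCl2, 0.01 mM EDTA, pH 7.4. Oocytes were BAPTA-injected before recording. Agonist applied with 300 μM L-Glu throughout. NR means <5% response at the stated concentration. 3–14 oocytes.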

[3] = target: Glutamate NMDA receptor; Grin1/Grin2c (Rattus norvegicus, UniProt P35439+Q00961); experiment: Agonist activity at rat GluN1/GluN2C NMDA receptor expressed in Xenopus oocytes measured after 4 days in presence of L-glutamte by two-electrode voltage-clamp recording assay; type: cell-based, Oocyte
Summary of the method: (§3)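 Xenopus oocytes were injected with rat GluN1 and GluN2C or GluN2D cRNA (1:2) and recorded by TEVC 2–4 days later at −40 mV, room temperature, pH 7.4 HEPES/NaCl/BaCl2 saline. Concentration-response with 300 μM L-Glu present. NR means <5% response at the concentration given. DMSO ≤0.5%. 3–14 oocytes.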

[4] = target: Glutamate NMDA receptor; Grin1/Grin2c (Rattus norvegicus) (UniProt P35439+Q00961); experiment: Agonist activity at rat GluN1/GluN2C NMDA receptor expressed in Xenopus oocytes assessed as maximal relative efficacy measured after 4 days in presence of L-glutamte by two-electrode voltage-clamp recording assay relative to glycine; type: cell-based; settings: Oocyte, time 4.0 day
Summary of the method: (§4)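 Xenopus oocytes were injected with rat GluN1 and GluN2C or GluN2D cRNA (1:2) and recorded by TEVC 2–4 days later at −40 mV, room temperature, pH 7.4 HEPES/NaCl/BaCl2 saline. Concentration-response with 300 μM L-Glu present. […] NR means <5% response at the concentration given. DMSO ≤0.5%. 3–14 oocytes.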

[5] = target: T2, Glutamate NMDA receptor; Grin1/Grin2a (Rattus norvegicus) (UniProt P35439+Q00959); experiment: Agonist activity at rat GluN1/GluN2A NMDA receptor expressed in Xenopus oocytes assessed as maximal relative efficacy measured after 4 days in presence of L-glutamte by two-electrode voltage-clamp recording assay relative to glycine; type: cell-based; settings: Oocyte, time 4.0 day; summary of the method: as §1
[6] = target: T3, Ionotropic glutamate receptor NMDA 1/2D (Rattus norvegicus) (UniProt P35439+Q62645); experiment: Agonist activity at rat GluN1/GluN2D NMDA receptor expressed in Xenopus oocytes assessed as maximal relative efficacy measured at 100 uM after 4 days in presence of L-glutamte by two-electrode voltage-clamp recording assay relative to glycine; type: cell-based; settings: Oocyte, time 4.0 day; summary of the method: as §4
[7] = target: T3, Ionotropic glutamate receptor NMDA 1/2D (Rattus norvegicus); experiment: Agonist activity at rat GluN1/GluN2D NMDA receptor expressed in Xenopus oocytes assessed as maximal relative efficacy measured after 4 days in presence of L-glutamte by two-electrode voltage-clamp recording assay relative to glycine; type: cell-based; settings: Oocyte, time 4.0 day; summary of the method: as §4
[8] = target: Ionotropic glutamate receptor NMDA 1/2D (Rattus norvegicus, UniProt P35439+Q62645); experiment: Agonist activity at rat GluN1/GluN2D NMDA receptor expressed in Xenopus oocytes measured after 4 days in presence of L-glutamte by two-electrode voltage-clamp recording assay; type: cell-based, Oocyte; summary of the method: as §3
[9] = target: T1, Glutamate NMDA receptor; Grin1/Grin2b (Rattus norvegicus); experiment: Agonist activity at rat GluN1/GluN2B NMDA receptor expressed in Xenopus oocytes assessed as maximal relative efficacy measured at 300 uM after 4 days in presence of L-glutamte by two-electrode voltage-clamp recording assay relative to glycine; type: cell-based; settings: Oocyte, time 4.0 day; summary of the method: as §1
[10] = target: T3, Ionotropic glutamate receptor NMDA 1/2D (Rattus norvegicus); experiment: Agonist activity at rat GluN1/GluN2D NMDA receptor expressed in Xenopus oocytes assessed as maximal relative efficacy measured at 300 uM after 4 days in presence of L-glutamte by two-electrode voltage-clamp recording assay relative to glycine; type: cell-based; settings: Oocyte, time 4.0 day; summary of the method: as §4
[11] = target: T1, Glutamate NMDA receptor; Grin1/Grin2b (Rattus norvegicus); experiment: Agonist activity at rat GluN1/GluN2B NMDA receptor expressed in Xenopus oocytes assessed as maximal relative efficacy measured at 30 uM after 4 days in presence of L-glutamte by two-electrode voltage-clamp recording assay relative to glycine; type: cell-based; settings: Oocyte, time 4.0 day; summary of the method: as §1
[12] = target: T2, Glutamate NMDA receptor; Grin1/Grin2a (Rattus norvegicus); experiment: Agonist activity at rat GluN1/GluN2A NMDA receptor expressed in Xenopus oocytes assessed as maximal relative efficacy measured at 30 uM after 4 days in presence of L-glutamte by two-electrode voltage-clamp recording assay relative to glycine; type: cell-based; settings: Oocyte, time 4.0 day; summary of the method: as §1
[13] = target: T3, Ionotropic glutamate receptor NMDA 1/2D (Rattus norvegicus); experiment: Agonist activity at rat GluN1/GluN2D NMDA receptor expressed in Xenopus oocytes assessed as maximal relative efficacy measured at 30 uM after 4 days in presence of L-glutamte by two-electrode voltage-clamp recording assay relative to glycine; type: cell-based; settings: Oocyte, time 4.0 day; summary of the method: as §4
[14] = test system: Oocyte; experiment: Agonist activity at mutant GluN1 F484A/T518 mutant//GluN3A NMDA receptor (unknown origin) expressed in Xenopus oocytes measured after 4 days in presence of glycine by two-electrode voltage-clamp recording assay; type: cell-based; settings: Homo sapiens, time 4.0 day
[15] = Binding affinity at recombinant GluN1a/GluN2B NMDA receptor (unknown origin) expressed in Xenopus oocytes measured after 4 days in presence of L-glutamte by two-electrode voltage-clamp recording assay; type: cell-based, Homo sapiens; settings: oocyte
[16] = test system: Oocyte; experiment: Agonist activity at mutant GluN1 F484A/T518 mutant//GluN3B NMDA receptor (unknown origin) expressed in Xenopus oocytes measured after 4 days in presence of glycine by two-electrode voltage-clamp recording assay; type: cell-based; settings: Homo sapiens, time 4.0 day
[17] = target: Glutamate NMDA receptor; Grin1/Grin2b (Rattus norvegicus, UniProt P35439+Q00960); experiment: Agonist activity at rat GluN1/GluN2B NMDA receptor expressed in Xenopus oocytes measured after 4 days in presence of L-glutamte by two-electrode voltage-clamp recording assay; type: cell-based, Oocyte; summary of the method: as §2
[18] = test system: Oocyte; experiment: Agonist activity at recombinant GluN1a/GluN2B NMDA receptor (unknown origin) expressed in Xenopus oocytes assessed as inhibition of glycine-induced activation of current measured at 10 uM after 4 days in presence of L-glutamte by two-electrode voltage-clamp recording assay; type: cell-based; settings: Homo sapiens, filed as agonist, time 4.0 day
Summary of the method: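 Oocytes expressing GluN1/2B were BAPTA-injected and held under two-electrode voltage clamp in continuous 300 μM L-Glu. […] Values are mean ± SEM from 12 oocytes.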

[19] = target: T2, Glutamate NMDA receptor; Grin1/Grin2a (Rattus norvegicus); experiment: Agonist activity at rat GluN1/GluN2A NMDA receptor expressed in Xenopus oocytes assessed as maximal relative efficacy measured at 300 uM after 4 days in presence of L-glutamte by two-electrode voltage-clamp recording assay relative to glycine; type: cell-based; settings: Oocyte, time 4.0 day; summary of the method: as §1
[20] = target: T1, Glutamate NMDA receptor; Grin1/Grin2b (Rattus norvegicus); experiment: Agonist activity at rat GluN1/GluN2B NMDA receptor expressed in Xenopus oocytes assessed as maximal relative efficacy measured at 10 uM after 4 days in presence of L-glutamte by two-electrode voltage-clamp recording assay relative to glycine; type: cell-based; settings: Oocyte, time 4.0 day; summary of the method: as §1

SMILES | Rmax [1] [%] | EC50 [2] [µM] | EC50 [3] [nM] | Rmax [4] [%] | Rmax [5] [%] | Rmax [7] [%] | EC50 [8] [µM] | Rmax ([4]; filed as agonist) [%] | Rmax [9] [%] | further results
N[C@H](CNC(=O)c1ccc(-c2ccccc2C(F)(F)F)o1)C(=O)O | < 5 | 0.13 | 40 | 36 | 24 |  |  |  |  | Rmax [6]: < 5%
COc1ccc(-c2ccc(C(=O)NC[C@@H](N)C(=O)O)o2)cc1 | < 5 |  | 1300 | 26 |  |  |  |  |  | Rmax [6]: < 5%
N[C@H](CNC(=O)c1ccc(-c2ccccc2Br)o1)C(=O)O | < 5 | 0.053 | 36 |  | 34 | 9 | 0.08 | 49 |  | 
N[C@H](CNC(=O)c1ccc(-c2ccccc2/C=C/c2cccc(F)c2)o1)C(=O)O | < 5 |  | 750 | 22 |  |  |  |  |  | 
CN(C)S(=O)(=O)c1ccccc1-c1ccc(C(=O)NC[C@@H](N)C(=O)O)o1 |  | 10 | 4800 |  | 22 |  |  | 119 | < 5 | Rmax [10]: < 5%
N[C@H](CNC(=O)c1ccc(-c2ccccc2/C=C/c2ccccc2)o1)C(=O)O |  |  | 5800 | 16 |  |  |  |  |  | Rmax [11]: < 5%; Rmax [12]: < 5%; Rmax [13]: < 5%
N[C@H](CNC(=O)c1ccc(-c2cccc3c2OCCO3)o1)C(=O)O |  |  | 3900 | 17 |  |  |  |  | < 5 | 
N[C@H](CNC(=O)c1ccc(-c2ccc(Cl)cc2[N+](=O)[O-])o1)C(=O)O | < 5 |  | 74 | 28 |  |  |  |  |  | inhibition [14]: inactive; Ki [15]: 100 nM; inhibition [16]: inactive; IC50 [17]: 10 µM; inhibition [18]: 57%; Rmax [6]: < 5%
N[C@H](CNC(=O)c1ccc(-c2cccc3ccccc23)o1)C(=O)O |  | 0.18 | 110 |  | 29 | 12 | 0.23 | 53 | < 5 | 
N[C@H](CNC(=O)c1ccc(-c2ccc(Cl)cc2)o1)C(=O)O | < 5 | 4.3 | 1700 |  | 14 |  |  | 44 |  | Rmax [6]: < 5%
N[C@H](CNC(=O)c1ccc(-c2ccc(Cl)c(Cl)c2)o1)C(=O)O |  | 23 | 4200 |  | 20 | 24 | 31 | 74 | < 5 | 
N[C@H](CNC(=O)c1ccc(-c2ccccc2)o1)C(=O)O |  | 4.8 | 2900 |  | 22 | 16 | 4.3 | 77 | < 5 | 
N[C@H](CNC(=O)c1ccc(-c2ccccc2OCc2ccccc2)o1)C(=O)O |  |  | 4000 |  |  |  |  | 157 | < 5 | Rmax [19]: < 5%
N[C@H](CNC(=O)c1ccc(-c2ccccc2Cl)o1)C(=O)O |  | 0.26 | 120 |  | 38 | 11 | 0.27 | 70 | < 5 | 
N[C@H](CNC(=O)c1ccc(-c2cccc(Cl)c2)o1)C(=O)O |  | 4.9 | 1300 |  | 27 | 38 | 5 | 68 | < 5 | 
COCc1ccccc1-c1ccc(C(=O)NC[C@@H](N)C(=O)O)o1 |  | 3.1 | 1600 |  | 32 | 11 | 3.2 | 114 | < 5 | 
Cc1ccccc1-c1ccc(C(=O)NC[C@@H](N)C(=O)O)o1 |  | 0.22 | 140 |  |  | 17 | 0.26 | 103 |  | Rmax [20]: < 5%; Rmax ([5]; filed as agonist): 58%
N[C@H](CNC(=O)c1ccc(-c2cccc(C(F)(F)F)c2)o1)C(=O)O |  | 6.6 | 1800 | 36 | 17 | 35 | 7.7 |  | < 5 | 
